aSyn UTR inh: 5' untranslated region of α-synuclein, MLPCN primary screen; alpha-synuclein 5'UTR reporter, inhibitor activity; inhibition, % (tested at 7.5 µM); 300,000 compounds, 0.82% hits; AID 1813; in the data active means inhibition above about 60%;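 further: H4 neuroglioblastoma cells stably carrying SNCA 5'UTR luciferase fusion; 0% = DMSO wells and 100% = positive control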
SKKanGAS inh: inhibitors of SKKanGAS S. pyogenes growth in kanamycin (SK-promoter or general growth effect); BacTiter-Glo, 6 h; inhibition, % at 7.5 µM; 300,000 compounds, 1.3% hits;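 active means mean replicate score, as percent of positive control median, at least 50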;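 further: strain carries kanamycin resistance gene driven by streptokinase promoter and grows in 40 µg/ml kanamycin; loss of luminescence reflects streptokinase promoter inhibition or plain growth inhibition; 0% = median of DMSO wells and 100% = positive control at its reference dose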
CSC inhib: blocks cancer stem cells. cancer stem cell-like cells viability, luminescence. 300,000 compounds, 1.1% hits. inhibition, % at 7.5 µM; in the data active means inhibition above about 75%; tested in HMLE shEcad cells
Mdm2-MdmX inh: inhibitors of human Mdm2/MdmX interaction; inhibition, % at 8 µM; O15151+Q00987; SaOS-2 split-luciferase Mdm2/MdmX complementation, luminescence; 330,000 compounds, 3% hits;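 active means inhibition of at least 50% at 8 µM in the primary screen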
Target sequence (O15151 whole entry, looked up): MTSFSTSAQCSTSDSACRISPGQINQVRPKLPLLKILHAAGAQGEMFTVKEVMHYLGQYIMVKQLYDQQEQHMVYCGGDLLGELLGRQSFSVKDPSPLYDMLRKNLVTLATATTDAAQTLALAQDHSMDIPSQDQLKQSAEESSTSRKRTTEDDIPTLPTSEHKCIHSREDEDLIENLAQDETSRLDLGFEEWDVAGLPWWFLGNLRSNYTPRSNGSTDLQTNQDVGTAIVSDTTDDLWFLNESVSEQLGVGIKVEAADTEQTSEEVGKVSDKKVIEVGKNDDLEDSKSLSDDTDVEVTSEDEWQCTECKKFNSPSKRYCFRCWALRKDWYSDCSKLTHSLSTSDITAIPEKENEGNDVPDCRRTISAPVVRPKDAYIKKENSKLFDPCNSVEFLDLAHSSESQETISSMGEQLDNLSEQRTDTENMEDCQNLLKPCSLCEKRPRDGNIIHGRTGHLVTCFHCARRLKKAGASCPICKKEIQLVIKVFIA
Target sequence (Q00987 whole entry, looked up): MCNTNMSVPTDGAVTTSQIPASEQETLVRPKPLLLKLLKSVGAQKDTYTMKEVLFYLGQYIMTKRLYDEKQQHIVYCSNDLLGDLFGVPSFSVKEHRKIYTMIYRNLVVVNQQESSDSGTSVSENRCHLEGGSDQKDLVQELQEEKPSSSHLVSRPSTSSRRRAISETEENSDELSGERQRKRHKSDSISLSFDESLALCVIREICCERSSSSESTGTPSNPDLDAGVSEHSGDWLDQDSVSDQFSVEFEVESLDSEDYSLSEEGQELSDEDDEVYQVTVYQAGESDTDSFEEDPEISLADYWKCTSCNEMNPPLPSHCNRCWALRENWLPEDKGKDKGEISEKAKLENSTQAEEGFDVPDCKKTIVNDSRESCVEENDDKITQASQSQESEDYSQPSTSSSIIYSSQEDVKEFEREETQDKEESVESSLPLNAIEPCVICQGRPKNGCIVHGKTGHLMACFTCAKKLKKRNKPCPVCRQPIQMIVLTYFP
T cruzi inh: blocks replication of Trypanosoma cruzi; AID 1885; T. cruzi beta-gal in NIH3T3, luminescence, 90 h; 300,000 compounds, 1.4% hits; inhibition, % (concentration not given with the values);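 active means mean inhibition across valid replicates above about 55%, limit read from the data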;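 further: signal also drops with host cell toxicity which is not excluded here; 0% = plate median of DMSO wells and 100% = zero luminescence signal; higher percent means less beta-gal luminescence so fewer parasites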
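Test system: β-gal T. cruzi (Tulahuen C4) inside NIH/3T3 cells / Quantity: 5,000 cells/well / Measured by: luminescence from GalScreen with 0.05% NP40, read after 60 min / Medium: DMEM plus 2% FBS / Measure: parasite load inhibition, % / Reagent: Tulahuen C4 trypomastigotes, 5000/well / Schedule: co-culture of at least 90 h after 3 h attachment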
Mdm2-MdmX conf: human Mdm2/MdmX binding inhibition, confirmed. shares compounds with Mdm2-MdmX inh. luminescent assay. inhibition, % at 8 µM. 10,000 compounds, 55% hits. AID 489028; in the data active means inhibition above about 40%
FLuc counter: inhibits full-length luciferase, flagging false Mdm2/MdmX hits. shares compounds with Mdm2-MdmX inh. SaOS-2 full-length luciferase counterscreen, luminescence. inhibition, % at 8 µM. 6,200 compounds, 77% hits. AID 504607;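 active means mean inhibition at 8 µM reaching about 37%, which flags the compound as non-specific, limit read from the data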;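 further: p53-null SaOS-2 cells with luciferase driven by a doxycycline-inducible promoter; compound on cells about two nights before reading with doxycycline added after day one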
* marks the source's active call; other numbers are inactive results. This is a sample that favours compounds with a hit; in the whole collection about 5.4% have one here.

COc1cc2c3c(c1)C(C)=CC(C)(C)N3C(=O)C2=O was read as aSyn UTR inh -5, SKKanGAS inh -4, CSC inhib 11, Mdm2-MdmX inh 56*, T cruzi inh -3 and Mdm2-MdmX conf 26.
Screening O=C(Sc1nnc(-c2ccccc2)o1)N1c2ccccc2Sc2ccccc21 returned aSyn UTR inh 11, SKKanGAS inh -9, Mdm2-MdmX inh 60*, T cruzi inh 32 and Mdm2-MdmX conf 22.
For O=S(=O)(Nc1ccc2ccccc2n1)c1ccccc1 the results were aSyn UTR inh -5, SKKanGAS inh -1, CSC inhib -8, Mdm2-MdmX inh 6 and T cruzi inh 3.
Screening O=S(Cc1ccccc1)CC(O)(c1ccccc1)c1ccccc1 (stereo unspecified) returned aSyn UTR inh 9, SKKanGAS inh 9, CSC inhib -6, Mdm2-MdmX inh 15 and T cruzi inh 7.
`Cc1cccc(-c2nnn(Cc3nnc(NC(=O)c4ccccc4)s3)n2)c1` gave aSyn UTR inh -6, SKKanGAS inh -15, CSC inhib -2, Mdm2-MdmX inh 71*, T cruzi inh 6 and Mdm2-MdmX conf -6.
For O=C(Nc1ccc2c(c1)CCCN2C(=O)c1ccccc1)c1ccccc1Br the results were aSyn UTR inh -8, SKKanGAS inh 7, CSC inhib 28, Mdm2-MdmX inh 79*, T cruzi inh 4, Mdm2-MdmX conf 46* and FLuc counter 77*.
`CCOc1ccc(C(=O)NC(=S)Nc2ccccn2)cc1[N+](=O)[O-]` gave aSyn UTR inh -104, SKKanGAS inh -14, CSC inhib 5, Mdm2-MdmX inh 88* and Mdm2-MdmX conf -14.
For O=C(CCc1ccccc1)Nc1ccc2ccccc2n1 the results were aSyn UTR inh -146, SKKanGAS inh -3, CSC inhib 8, Mdm2-MdmX inh -168 and T cruzi inh 26.
`CS(=O)(=O)c1ncc(Cl)c(C(=O)Nc2ccc(N3CCOCC3)cc2)n1` gave aSyn UTR inh -24, SKKanGAS inh -1, CSC inhib inconclusive, Mdm2-MdmX inh 88*, T cruzi inh 42, Mdm2-MdmX conf 53* and FLuc counter 41*.
Fc1ccc(-c2cc(C(F)(F)F)n3ncnc3n2)cc1 was read as aSyn UTR inh -1, SKKanGAS inh -13, CSC inhib -6, Mdm2-MdmX inh 4 and T cruzi inh -5.
For CCc1ccc2[nH]c3nc(SCc4nnc(-c5ccccc5)o4)nnc3c2c1 the results were aSyn UTR inh -7, SKKanGAS inh -3, CSC inhib 4, Mdm2-MdmX inh 56*, T cruzi inh 3 and Mdm2-MdmX conf -6.
For Cc1ccccc1N1CC(C(=O)Nc2ccc(S(=O)(=O)N3CCOCC3)cc2)CC1=O (stereo unspecified) the results were aSyn UTR inh -13, SKKanGAS inh 2, Mdm2-MdmX inh -8 and T cruzi inh -5.
`COc1ccccc1-c1nnc2sc(-c3ccc(N(C)C)cc3)nn12` gave aSyn UTR inh 99*, SKKanGAS inh 0, CSC inhib 54, Mdm2-MdmX inh 69*, T cruzi inh 23, Mdm2-MdmX conf 68* and FLuc counter 94*.
CC1CCC(C(C)C)C(OC(=O)Cn2c(-c3ccc(F)cc3)[n+](C)c3ccccc32)C1 (stereo unspecified) was read as CSC inhib 10, Mdm2-MdmX inh 89*, Mdm2-MdmX conf 93* and FLuc counter 57*.
For Brc1ccc(N/N=C(/N=Nc2nn[nH]n2)c2ccccc2)cc1 the results were aSyn UTR inh 97*, SKKanGAS inh 35, CSC inhib -10, Mdm2-MdmX inh 77*, T cruzi inh -28, Mdm2-MdmX conf 85* and FLuc counter 14.
Screening Cc1cc(NC(=O)CSc2nc(-c3ccco3)cc(C(F)(F)F)n2)no1 returned aSyn UTR inh 69*, SKKanGAS inh 1, CSC inhib -20, Mdm2-MdmX inh 65*, T cruzi inh -14, Mdm2-MdmX conf 53* and FLuc counter 77*.
CSc1nc(Oc2ccc(C)cc2)cc(C(F)(F)F)n1 was read as aSyn UTR inh -18, SKKanGAS inh -22, CSC inhib -2, Mdm2-MdmX inh 10 and T cruzi inh 5.
For Cc1ccc(NC(=O)c2ccc(C(C)(C)C)cc2)cc1-n1cnnn1 the results were aSyn UTR inh -15, SKKanGAS inh 7, CSC inhib -9, Mdm2-MdmX inh 24 and T cruzi inh 9.
Screening COc1cccc(CNCCc2c[nH]c3ccccc23)c1OCc1ccc(F)cc1 returned aSyn UTR inh -15, SKKanGAS inh 4, CSC inhib 15, Mdm2-MdmX inh 68*, T cruzi inh 49 and Mdm2-MdmX conf 38.
For COc1ccc2nc(C)cc(NCc3cccc(C(F)(F)F)c3)c2c1 the results were aSyn UTR inh 9, SKKanGAS inh 5, Mdm2-MdmX inh 79*, T cruzi inh 42, Mdm2-MdmX conf 60* and FLuc counter 108*.
CCOc1cc(CNC(C)(C)CO)cc(Br)c1OCc1ccc(Cl)cc1Cl was read as aSyn UTR inh -22, SKKanGAS inh 7, Mdm2-MdmX inh 96*, T cruzi inh 51, Mdm2-MdmX conf 49* and FLuc counter 37*.
O=C(NC(=S)NNC(=O)c1ccco1)c1ccc(F)cc1 was read as aSyn UTR inh -2, SKKanGAS inh 45, CSC inhib 4, Mdm2-MdmX inh 29 and T cruzi inh -20.
For CCOc1ccc2cc(C3CC(c4ccco4)=NN3S(C)(=O)=O)c(=O)[nH]c2c1 (stereo unspecified) the results were aSyn UTR inh 24, SKKanGAS inh -1, CSC inhib 5, Mdm2-MdmX inh -22 and T cruzi inh 1.
For CCOc1ncccc1C(=O)OCC(=O)Nc1ccc(C(N)=O)cc1 the results were aSyn UTR inh 9, SKKanGAS inh -7, CSC inhib -11, Mdm2-MdmX inh 23 and T cruzi inh 0.
O=C1C2C3CCC(CC3)C2C(=O)N1c1ccccc1 (stereo unspecified) was read as aSyn UTR inh 15, SKKanGAS inh -2, CSC inhib -9, Mdm2-MdmX inh -9 and T cruzi inh -5.
`CCOc1ccc(NC(=O)CSc2nc3c([nH]c4ccccc43)c(=O)n2C)cc1` gave aSyn UTR inh -21, SKKanGAS inh -6, CSC inhib 4, Mdm2-MdmX inh 8 and T cruzi inh -14.
Screening CCC(C)Sc1ccc(-c2nc3ccc(C)cn3c2NC2CCCCC2)cc1 (stereo unspecified) returned aSyn UTR inh -7, SKKanGAS inh 5, CSC inhib 49, Mdm2-MdmX inh 34 and T cruzi inh 72*.
`Cc1ccc(/C=N/NC(=O)c2cc(-c3ccncc3)nc3ccccc23)o1` gave aSyn UTR inh -12, SKKanGAS inh -4, Mdm2-MdmX inh 48 and T cruzi inh -3.
